Assay results from ChEMBL document CHEMBL3352265, “Potentially bioactive organotin(IV) compounds: synthesis, characterization, in vitro bioactivities and interaction with SS-DNA” (Eur J Med Chem, 2014).
≈ marks a conversion by molar mass, not a printed value. Calls of active or inactive are those of the source. No cut-off for these calls is given here.

Assays:
[1] = system: Aspergillus fumigatus; assay: Antifungal activity against Aspergillus fumigatus FCBP 66 at 40 mg/mL after 7 days by disc diffusion method; type: functional; settings: FCBP 66, 168 h, read-out: DIZ
Procedure, shortened: (§1)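 Disc diffusion on SDA. Fungi cultured at 28 °C for 24 h. 4 mm discs received compound at 40 mg/mL stock in DMSO. DMSO served as negative control, terbinafine as positive control. Plates incubated at 28 °C for 7 days. Growth diameter (mm) measured and inhibition calculated against the negative control. MIC taken as the lowest concentration with no growth.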

[2] = system: Mucor; assay: Antifungal activity against Mucor FCBP 0400 at 40 mg/mL after 7 days by disc diffusion method; type: functional; settings: FCBP 0400, 168 h, read-out: DIZ; procedure, shortened: as §1
[3] = system: Bordetella bronchiseptica; assay: Antibacterial activity against Bordetella bronchiseptica ATCC 4617 at 40 mg/mL after 24 hrs by disc diffusion method; type: functional; settings: ATCC 4617, 24 h, read-out: DIZ
Procedure, shortened: (§2)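 Disc diffusion. Strains grown in nutrient broth at 37 °C for 24 h. 1% culture (about 10^6 CFU/mL) mixed into nutrient agar at 45 °C and poured. 4 mm paper discs received compound at 40 mg/mL stock in DMSO; final concentrations tested were […]. DMSO served as negative control, roxithromycin and cefixime as positive controls. Triplicate plates incubated at 37 °C for 24 h. Complete-inhibition zone diameter (mm) recorded as the mean of 3.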

[4] = system: Escherichia coli; assay: Induction of Escherichia coli pBR322 DNA damage assessed as open circular form at 1000 ug/ml after 60 mins by gel electrophoresis
[5] = system: Escherichia coli; assay: Induction of Escherichia coli pBR322 DNA damage assessed as open circular form at 1 ug/ml after 60 mins by gel electrophoresis
[6] = system: Escherichia coli; assay: Induction of Escherichia coli pBR322 DNA damage assessed as open circular form at 100 ug/ml after 60 mins by gel electrophoresis
[7] = system: Agrobacterium tumefaciens; assay: Antitumor activity against Agrobacterium tumefaciens -induced tumor after 21 days by potato disc bioassay technique; type: functional, organism-based; settings: 504 h
Procedure, shortened: (§3)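 Potato disc assay with 48 h culture of A. tumefaciens At-10. Inoculum contained compound at […]. Red-skinned potatoes sterilized in 0.1% HgCl2; 8 mm × 4 mm discs placed ten per 1.5% agar plate, […] each. Incubated at 28 °C in the dark for 21 days, in triplicate. Discs stained with Lugol's and tumors counted. Percent inhibition calculated against the negative control.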

[8] = system: Bordetella bronchiseptica; assay: Antibacterial activity against Bordetella bronchiseptica ATCC 4617 after 18 hrs by microdilution method; type: functional; settings: ATCC 4617, 18 h
Procedure, shortened: (§4)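 Broth microdilution. Twofold dilutions in culture broth at […]. Each well inoculated with bacterial suspension (10^8 CFU/mL, about 10^5 CFU/well). Sterility control and growth control (broth plus DMSO) included. Incubated at 36 °C for 18 h, in triplicate. MIC taken as the lowest concentration inhibiting growth, given in micrograms per mL.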

[9] = system: Agrobacterium tumefaciens; assay: Antitumor activity against Agrobacterium tumefaciens -induced tumor at 10 ug/ml after 21 days by potato disc bioassay technique; type: functional; procedure, shortened: as §3
[10] = system: Leishmania major; assay: Antileishmanial activity against Leishmania major kwh 23 after 72 hrs using neobar counting by microscopy; type: functional, organism-based; settings: kwh 23, 72 h
Procedure, shortened: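 Leishmania major promastigotes grown 7 days at 24 °C in medium 199 with 10% FBS. Samples as 10,000 ppm DMSO stocks, added to reach 200 ppm in the first row and serially diluted in 96-well plates, DMSO kept <5%. DMSO negative and amphotericin B positive controls. Incubated 72 h at 24 °C. Mortality counted in a counting chamber by light microscopy. Run 3 times. IC50 is the concentration giving 50% parasite reduction.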

[11] = system: Escherichia coli; assay: Induction of Escherichia coli pBR322 DNA damage assessed as open circular form at 10 ug/ml after 60 mins by gel electrophoresis
[12] = system: Salmonella typhimurium; assay: Antibacterial activity against Salmonella typhimurium ATCC 14028 at 40 mg/mL after 24 hrs by disc diffusion method; type: functional, Salmonella enterica subsp. enterica serovar Typhimurium; settings: Salmonella enterica, ATCC 14028, 24 h; read-out: DIZ; procedure, shortened: as §2
[13] = system: Salmonella typhimurium; assay: Antibacterial activity against Salmonella typhimurium ATCC 14028 after 18 hrs by microdilution method; type: functional, Salmonella enterica subsp. enterica serovar Typhimurium; settings: Salmonella enterica, ATCC 14028, 18 h; procedure, shortened: as §4
[14] = system: Escherichia coli; assay: Antibacterial activity against Escherichia coli ATCC 15224 after 18 hrs by microdilution method; type: functional; settings: ATCC 15224, 18 h; procedure, shortened: as §4
[15] = system: Bacillus spizizenii; assay: Antibacterial activity against Bacillus subtilis ATCC 6633 at 40 mg/mL after 24 hrs by disc diffusion method; type: functional; settings: ATCC 6633, 24 h, read-out: DIZ; procedure, shortened: as §2
[16] = system: Staphylococcus aureus; assay: Antibacterial activity against Staphylococcus aureus ATCC 6538 after 18 hrs by microdilution method; type: functional; settings: ATCC 6538, 18 h; procedure, shortened: as §4
[17] = system: Klebsiella aerogenes; assay: Antibacterial activity against Enterobacter aerogenes ATCC 13048 at 40 mg/mL after 24 hrs by disc diffusion method; type: functional; settings: ATCC 13048, 24 h, read-out: DIZ; procedure, shortened: as §2
[18] = system: Artemia salina; assay: Cytotoxicity in brine shrimp assessed as mortality after 24 hrs; type: functional; settings: read-out: LD50 (the source's name)
[19] = system: Agrobacterium tumefaciens; assay: Antitumor activity against Agrobacterium tumefaciens -induced tumor at 1000 ug/ml after 21 days by potato disc bioassay technique; type: functional; procedure, shortened: as §3
[20] = system: Bacillus spizizenii; assay: Antibacterial activity against Bacillus subtilis ATCC 6633 after 18 hrs by microdilution method; type: functional; settings: ATCC 6633, 18 h; procedure, shortened: as §4
[21] = system: Aspergillus flavus; assay: Antifungal activity against Aspergillus flavus FCBP 0064 at 40 mg/mL after 7 days by disc diffusion method; type: functional; settings: FCBP 0064, 168 h, read-out: DIZ; procedure, shortened: as §1
[22] = system: Aspergillus niger; assay: Antifungal activity against Aspergillus niger FCBP 0198 at 40 mg/mL after 7 days by disc diffusion method; type: functional; settings: FCBP 0198, 168 h, read-out: DIZ; procedure, shortened: as §1
[23] = system: Escherichia coli; assay: Antibacterial activity against Escherichia coli ATCC 15224 at 40 mg/mL after 24 hrs by disc diffusion method; type: functional; settings: ATCC 15224, 24 h, read-out: DIZ; procedure, shortened: as §2
[24] = system: Staphylococcus aureus; assay: Antibacterial activity against Staphylococcus aureus ATCC 6538 at 40 mg/mL after 24 hrs by disc diffusion method; type: functional; settings: ATCC 6538, 24 h, read-out: DIZ; procedure, shortened: as §2
[25] = system: Agrobacterium tumefaciens; assay: Antitumor activity against Agrobacterium tumefaciens -induced tumor at 100 ug/ml after 21 days by potato disc bioassay technique; type: functional; procedure, shortened: as §3

Question: For `COc1ccccc1NC(=O)CCC(=O)O`, which zone of inhibition at 40000 µg/mL [1] is on record?
Answer: Its zone of inhibition at 40000 µg/mL is 0 mm.

Question: And the zone of inhibition at 40000 µg/mL [2]?
Answer: The zone of inhibition at 40000 µg/mL was 0 mm.

Question: What about the zone of inhibition at 40000 µg/mL [3] of the same compound?
Answer: The zone of inhibition at 40000 µg/mL was 9 mm.

Question: What about the Activity [4] of the same compound?
Answer: Its Activity is “inactive”.

Question: And the Activity [5]?
Answer: The Activity was “inactive”.

Question: And the Activity [6]?
Answer: The Activity was “inactive”.

Question: And the IC50 [7]?
Answer: Its IC50 is 410 µg/mL (≈ 1840 µM).

Question: And the MIC [8]?
Answer: The MIC was 200 µg/mL (≈ 896 µM).

Question: And the Activity [9]?
Answer: The Activity was 5.63%.

Question: What about the IC50 [10] of the same compound?
Answer: The IC50 was 0.00342 µg/mL (≈ 0.0153 µM).

Question: What about the Activity [11] of the same compound?
Answer: Its Activity is “inactive”.

Question: And the zone of inhibition at 40000 µg/mL [12]?
Answer: Its zone of inhibition at 40000 µg/mL is 8 mm.

Question: What about the MIC [13] of the same compound?
Answer: The MIC was 200 µg/mL (≈ 896 µM).

Question: What about the MIC [14] of the same compound?
Answer: The MIC was 100 µg/mL (≈ 448 µM).

Question: What about the zone of inhibition at 40000 µg/mL [15] of the same compound?
Answer: Its zone of inhibition at 40000 µg/mL is 10 mm.

Question: What about the MIC [16] of the same compound?
Answer: Its MIC is 100 µg/mL (≈ 448 µM).

Question: And the zone of inhibition at 40000 µg/mL [17]?
Answer: The zone of inhibition at 40000 µg/mL was 0 mm.

Question: And the LC50 [18]?
Answer: Its LC50 is 192 µg/mL (≈ 861 µM).

Question: What about the Activity [19] of the same compound?
Answer: The Activity was 62.64%.

Question: And the MIC [20]?
Answer: The MIC was 200 µg/mL (≈ 896 µM).

Question: What about the zone of inhibition at 40000 µg/mL [21] of the same compound?
Answer: The zone of inhibition at 40000 µg/mL was 0 mm.

Question: What about the zone of inhibition at 40000 µg/mL [22] of the same compound?
Answer: Its zone of inhibition at 40000 µg/mL is 0 mm.

Question: And the zone of inhibition at 40000 µg/mL [23]?
Answer: The zone of inhibition at 40000 µg/mL was 16 mm.

Question: What about the zone of inhibition at 40000 µg/mL [24] of the same compound?
Answer: The zone of inhibition at 40000 µg/mL was 11 mm.

Question: And the Activity [25]?
Answer: The Activity was 31.14%.
